Data from ChEMBL document CHEMBL3627690, “Scaffold-Hopping and Structure-Based Discovery of Potent, Selective, And Brain Penetrant N-(1H-Pyrazol-3-yl)pyridin-2-amine Inhibitors of Dual Leucine Zipper Kinase (DLK, MAP3K12)” (J Med Chem, 2015).
Active and inactive are the calls of the source. The rule behind the calls is not given here.

Legend:
[1] = Plasma clearance in […] rat at 0.4 or 1 mg/kg, iv and 1 or 5 mg/kg, po; type: ADME, organism-based
In short: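 Rat PK: iv dosing at 0.4 or 1 mg/kg as a 60% PEG solution, po dosing at 1 or 5 mg/kg as an aqueous suspension with 1% methylcellulose.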

[2] = Neuroprotective activity in Wistar rat DRG neuronal cells by neurodegeration assay; type: functional, cell-based
Mus musculus [3] = assay: Reduction of p-c-Jun level in retina of optic nerve crush injury mouse model at 75 mg/kg, po administered 30 mins prior to nerve crush injury measured at 6 hrs by MSD ELISA; type: functional, organism-based
In short: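 C57/Bl6 mice were dosed orally with a methylcellulose suspension or vehicle 30 min before optic nerve crush. Retinal p-c-Jun was measured 6 h after injury by MSD ELISA. Values are expressed relative to uncrushed vehicle controls as mean ± SEM with individual animals.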

[4] = target: T1, Mast/stem cell growth factor receptor Kit (Homo sapiens, UniProt P10721); assay: Inhibition of Kit (unknown origin) at 1 uM by FRET method
T1 sequence (P10721 whole entry): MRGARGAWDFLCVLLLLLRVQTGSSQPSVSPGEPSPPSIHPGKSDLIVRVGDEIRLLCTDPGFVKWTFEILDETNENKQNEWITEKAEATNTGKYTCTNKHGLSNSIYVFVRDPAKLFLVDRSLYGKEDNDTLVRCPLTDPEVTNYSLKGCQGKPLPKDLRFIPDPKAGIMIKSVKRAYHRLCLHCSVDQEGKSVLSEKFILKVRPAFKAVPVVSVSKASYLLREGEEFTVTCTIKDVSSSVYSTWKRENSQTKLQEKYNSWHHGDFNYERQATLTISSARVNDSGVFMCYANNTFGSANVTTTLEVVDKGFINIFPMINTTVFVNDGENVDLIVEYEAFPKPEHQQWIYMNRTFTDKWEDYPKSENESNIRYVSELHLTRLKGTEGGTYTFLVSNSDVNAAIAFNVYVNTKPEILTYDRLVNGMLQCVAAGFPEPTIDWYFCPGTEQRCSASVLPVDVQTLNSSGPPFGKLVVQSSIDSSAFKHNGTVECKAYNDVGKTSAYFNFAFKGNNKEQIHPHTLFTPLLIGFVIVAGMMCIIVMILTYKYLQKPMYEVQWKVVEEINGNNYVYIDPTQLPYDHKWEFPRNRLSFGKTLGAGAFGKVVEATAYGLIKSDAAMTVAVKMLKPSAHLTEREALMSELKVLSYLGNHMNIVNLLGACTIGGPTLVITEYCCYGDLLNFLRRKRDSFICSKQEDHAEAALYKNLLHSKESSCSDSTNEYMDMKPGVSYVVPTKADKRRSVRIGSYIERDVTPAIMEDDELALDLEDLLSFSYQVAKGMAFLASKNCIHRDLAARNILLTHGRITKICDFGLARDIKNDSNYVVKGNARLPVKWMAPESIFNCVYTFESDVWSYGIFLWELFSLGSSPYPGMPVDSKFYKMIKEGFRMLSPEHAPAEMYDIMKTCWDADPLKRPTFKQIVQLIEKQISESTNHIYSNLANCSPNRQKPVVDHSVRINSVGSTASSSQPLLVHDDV
In short: (§1)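 SelectScreen panel of 58 kinases, each tested at a single 1 µM compound concentration. Read-out was Z′-LYTE FRET of labeled peptide phosphorylation, run by the vendor's protocols, reported as percent inhibition.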

[5] = target: Fibroblast growth factor receptor 1 (Homo sapiens) (UniProt P11362); assay: Inhibition of FGFR1 (unknown origin) at 1 uM by FRET method; in short: as §1
[6] = target: T2, BDNF/NT-3 growth factors receptor (Homo sapiens, UniProt Q16620); assay: Inhibition of TrkB (unknown origin) by FRET method
In short: (§2)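 Biochemical IC50 determination from a 10-point dose-response in an enzymatic Z′-LYTE assay. Labeled-peptide phosphorylation was read by FRET under the vendor's protocols.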

[7] = target: T3, Mitogen-activated protein kinase kinase kinase 12 (Homo sapiens, UniProt Q12852); assay: Inhibition of Dox inducible human DLK transfected in HEK293 cells assessed as reduction in JNK phosphorylation incubated for 5.5 hrs measured by Hoechst 33342 staining based imaging analysis; type: cell-based
T3 sequence (Q12852 whole entry): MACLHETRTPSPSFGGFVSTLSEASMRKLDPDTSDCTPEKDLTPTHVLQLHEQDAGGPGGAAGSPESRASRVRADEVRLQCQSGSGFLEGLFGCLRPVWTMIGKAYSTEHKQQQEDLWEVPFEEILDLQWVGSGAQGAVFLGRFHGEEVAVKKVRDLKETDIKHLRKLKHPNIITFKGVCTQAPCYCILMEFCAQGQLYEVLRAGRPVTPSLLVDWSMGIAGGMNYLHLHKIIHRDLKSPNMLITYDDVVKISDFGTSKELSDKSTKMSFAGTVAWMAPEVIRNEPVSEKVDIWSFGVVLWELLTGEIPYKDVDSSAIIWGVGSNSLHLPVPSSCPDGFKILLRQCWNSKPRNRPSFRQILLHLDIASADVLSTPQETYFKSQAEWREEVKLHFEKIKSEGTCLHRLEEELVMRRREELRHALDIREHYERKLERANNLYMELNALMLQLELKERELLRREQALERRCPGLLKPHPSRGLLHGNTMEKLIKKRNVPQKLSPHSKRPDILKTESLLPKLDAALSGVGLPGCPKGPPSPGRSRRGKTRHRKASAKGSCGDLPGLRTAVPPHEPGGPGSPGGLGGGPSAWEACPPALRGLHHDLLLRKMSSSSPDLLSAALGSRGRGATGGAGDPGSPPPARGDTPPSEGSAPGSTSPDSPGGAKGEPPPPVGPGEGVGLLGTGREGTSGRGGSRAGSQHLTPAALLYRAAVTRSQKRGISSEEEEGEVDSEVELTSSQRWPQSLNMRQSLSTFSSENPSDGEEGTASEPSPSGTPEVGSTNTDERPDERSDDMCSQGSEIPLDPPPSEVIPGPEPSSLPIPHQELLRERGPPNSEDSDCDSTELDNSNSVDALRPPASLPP

[8] = target: Dual specificity mitogen-activated protein kinase kinase 7 (Homo sapiens, UniProt O14733); assay: Inhibition of MKK7 (unknown origin) using KFMMpTPYVVTR substrate incubated for 1 hr measured by MpTPpYV probe-based fluorescence polarization assay
[9] = target: Protein kinase C beta type (Homo sapiens) (UniProt P05771); assay: Inhibition of PKCbeta1 (unknown origin) at 1 uM by FRET method
In short: (§3)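 Single-point screen at 1 uM against a panel of 58 representative kinases. Readout was labeled-peptide phosphorylation by FRET (Z′-LYTE), using the vendor's protocols.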

[10] = target: Interleukin-1 receptor-associated kinase 4 (Homo sapiens) (UniProt Q9NWZ3); assay: Inhibition of IRAK4 (unknown origin) at 1 uM by FRET method; in short: as §1
[11] = target: Inhibitor of nuclear factor kappa-B kinase subunit beta (Homo sapiens) (UniProt O14920); assay: Inhibition of IKKbeta (unknown origin) at 1 uM by FRET method; in short: as §1
[12] = target: CDK8/Cyclin C (Homo sapiens) (UniProt P49336+P24863); assay: Inhibition of […]/cyclinC (unknown origin) at 1 uM by FRET method; type: protein-complex assay; in short: as §1
[13] = target: Dual specificity tyrosine-phosphorylation-regulated kinase 3 (Homo sapiens) (UniProt O43781); assay: Inhibition of DYRK3 (unknown origin) at 1 uM by FRET method; in short: as §1
[14] = target: T1, Mast/stem cell growth factor receptor Kit; assay: Inhibition of Kit (unknown origin) by FRET method
[15] = target: Macrophage colony-stimulating factor 1 receptor (Homo sapiens, UniProt P07333); assay: Inhibition of CSF1R (unknown origin) at 1 uM by FRET method; in short: as §1
Chain of Macrophage colony-stimulating factor 1 receptor (P07333 whole entry): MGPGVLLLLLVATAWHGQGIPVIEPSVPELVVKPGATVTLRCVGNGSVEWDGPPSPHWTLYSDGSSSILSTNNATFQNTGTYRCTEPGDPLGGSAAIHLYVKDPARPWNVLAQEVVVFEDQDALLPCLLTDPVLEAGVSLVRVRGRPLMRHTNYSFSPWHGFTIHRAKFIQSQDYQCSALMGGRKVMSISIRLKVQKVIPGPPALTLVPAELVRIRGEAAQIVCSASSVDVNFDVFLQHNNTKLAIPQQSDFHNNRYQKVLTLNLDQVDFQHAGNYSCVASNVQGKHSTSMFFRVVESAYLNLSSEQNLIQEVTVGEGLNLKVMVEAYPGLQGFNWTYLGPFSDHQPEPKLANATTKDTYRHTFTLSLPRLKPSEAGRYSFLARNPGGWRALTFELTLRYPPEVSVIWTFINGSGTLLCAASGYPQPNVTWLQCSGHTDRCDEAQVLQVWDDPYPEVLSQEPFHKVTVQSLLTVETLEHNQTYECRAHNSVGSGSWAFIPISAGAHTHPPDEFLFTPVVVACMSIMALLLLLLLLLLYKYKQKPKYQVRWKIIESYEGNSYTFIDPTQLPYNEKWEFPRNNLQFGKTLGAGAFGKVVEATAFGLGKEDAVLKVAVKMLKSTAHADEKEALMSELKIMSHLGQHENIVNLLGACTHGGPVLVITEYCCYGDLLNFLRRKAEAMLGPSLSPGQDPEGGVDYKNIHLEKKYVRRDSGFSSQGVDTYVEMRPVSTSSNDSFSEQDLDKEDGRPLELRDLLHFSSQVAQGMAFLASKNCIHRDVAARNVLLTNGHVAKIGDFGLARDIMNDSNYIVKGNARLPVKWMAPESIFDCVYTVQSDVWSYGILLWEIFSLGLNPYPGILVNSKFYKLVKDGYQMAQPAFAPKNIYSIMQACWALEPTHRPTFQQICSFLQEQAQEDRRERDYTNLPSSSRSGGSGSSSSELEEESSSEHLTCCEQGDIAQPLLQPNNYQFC

[16] = target: Serine/threonine-protein kinase Chk1 (Homo sapiens) (UniProt O14757); assay: Inhibition of CHK1 (unknown origin) at 1 uM by FRET method; in short: as §1
Chain of Serine/threonine-protein kinase Chk1 (Homo sapiens) (O14757 whole entry): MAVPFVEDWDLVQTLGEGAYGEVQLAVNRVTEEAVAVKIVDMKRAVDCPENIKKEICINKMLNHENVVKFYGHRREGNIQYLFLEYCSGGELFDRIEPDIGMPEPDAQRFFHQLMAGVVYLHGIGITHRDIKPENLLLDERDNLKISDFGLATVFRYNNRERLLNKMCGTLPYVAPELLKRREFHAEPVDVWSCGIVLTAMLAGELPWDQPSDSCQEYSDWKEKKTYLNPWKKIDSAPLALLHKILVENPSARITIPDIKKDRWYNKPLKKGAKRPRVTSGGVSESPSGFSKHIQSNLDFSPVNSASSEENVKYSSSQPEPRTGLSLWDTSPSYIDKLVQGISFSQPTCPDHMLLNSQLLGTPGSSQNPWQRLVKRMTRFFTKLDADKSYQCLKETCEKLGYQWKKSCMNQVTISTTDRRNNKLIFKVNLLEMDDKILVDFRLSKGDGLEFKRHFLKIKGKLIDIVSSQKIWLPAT

[17] = target: Angiopoietin-1 receptor (Homo sapiens) (UniProt Q02763); assay: Inhibition of Tie2 (unknown origin) at 1 uM by FRET method; in short: as §3
[18] = target: T3, Mitogen-activated protein kinase kinase kinase 12; assay: Inhibition of N-terminally GST- tagged human DLK catalytic domain (1 to 520 amino acids) using N-terminally HIS-tagged MKK4 K131M as substrate incubated for 60 mins by TR-FRET assay
[19] = target: Mitogen-activated protein kinase kinase kinase 11 (Homo sapiens, UniProt Q16584); assay: Inhibition of MLK3 (unknown origin) by FRET method; in short: as §2
Chain of Mitogen-activated protein kinase kinase kinase 11 (Q16584 whole entry): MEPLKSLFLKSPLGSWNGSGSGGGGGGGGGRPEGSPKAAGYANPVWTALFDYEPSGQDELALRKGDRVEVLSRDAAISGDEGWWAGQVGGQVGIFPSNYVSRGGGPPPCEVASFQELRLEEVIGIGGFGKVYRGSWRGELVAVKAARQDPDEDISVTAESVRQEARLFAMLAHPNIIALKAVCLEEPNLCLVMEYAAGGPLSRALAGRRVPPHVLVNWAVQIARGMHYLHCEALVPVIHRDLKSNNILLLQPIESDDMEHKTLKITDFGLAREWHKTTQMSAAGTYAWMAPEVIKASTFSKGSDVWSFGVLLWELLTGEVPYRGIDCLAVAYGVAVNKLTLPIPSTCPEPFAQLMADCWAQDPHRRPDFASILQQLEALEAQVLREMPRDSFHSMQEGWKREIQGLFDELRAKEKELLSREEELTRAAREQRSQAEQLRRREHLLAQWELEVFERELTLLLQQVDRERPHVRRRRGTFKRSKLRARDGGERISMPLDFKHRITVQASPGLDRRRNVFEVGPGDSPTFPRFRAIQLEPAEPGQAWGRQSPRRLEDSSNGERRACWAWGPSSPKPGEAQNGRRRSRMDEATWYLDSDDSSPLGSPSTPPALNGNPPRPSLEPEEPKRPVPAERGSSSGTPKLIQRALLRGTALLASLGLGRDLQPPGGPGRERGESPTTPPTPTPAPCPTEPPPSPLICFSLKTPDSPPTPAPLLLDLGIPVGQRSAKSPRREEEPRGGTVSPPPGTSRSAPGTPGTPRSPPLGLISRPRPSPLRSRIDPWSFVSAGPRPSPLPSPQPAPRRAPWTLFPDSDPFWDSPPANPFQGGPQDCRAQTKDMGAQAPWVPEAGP

[20] = target: T4, Mitogen-activated protein kinase kinase kinase 10 (Homo sapiens, UniProt Q02779); conditions: 1 uM
Target sequence in this assay (Q02779 whole entry, looked up): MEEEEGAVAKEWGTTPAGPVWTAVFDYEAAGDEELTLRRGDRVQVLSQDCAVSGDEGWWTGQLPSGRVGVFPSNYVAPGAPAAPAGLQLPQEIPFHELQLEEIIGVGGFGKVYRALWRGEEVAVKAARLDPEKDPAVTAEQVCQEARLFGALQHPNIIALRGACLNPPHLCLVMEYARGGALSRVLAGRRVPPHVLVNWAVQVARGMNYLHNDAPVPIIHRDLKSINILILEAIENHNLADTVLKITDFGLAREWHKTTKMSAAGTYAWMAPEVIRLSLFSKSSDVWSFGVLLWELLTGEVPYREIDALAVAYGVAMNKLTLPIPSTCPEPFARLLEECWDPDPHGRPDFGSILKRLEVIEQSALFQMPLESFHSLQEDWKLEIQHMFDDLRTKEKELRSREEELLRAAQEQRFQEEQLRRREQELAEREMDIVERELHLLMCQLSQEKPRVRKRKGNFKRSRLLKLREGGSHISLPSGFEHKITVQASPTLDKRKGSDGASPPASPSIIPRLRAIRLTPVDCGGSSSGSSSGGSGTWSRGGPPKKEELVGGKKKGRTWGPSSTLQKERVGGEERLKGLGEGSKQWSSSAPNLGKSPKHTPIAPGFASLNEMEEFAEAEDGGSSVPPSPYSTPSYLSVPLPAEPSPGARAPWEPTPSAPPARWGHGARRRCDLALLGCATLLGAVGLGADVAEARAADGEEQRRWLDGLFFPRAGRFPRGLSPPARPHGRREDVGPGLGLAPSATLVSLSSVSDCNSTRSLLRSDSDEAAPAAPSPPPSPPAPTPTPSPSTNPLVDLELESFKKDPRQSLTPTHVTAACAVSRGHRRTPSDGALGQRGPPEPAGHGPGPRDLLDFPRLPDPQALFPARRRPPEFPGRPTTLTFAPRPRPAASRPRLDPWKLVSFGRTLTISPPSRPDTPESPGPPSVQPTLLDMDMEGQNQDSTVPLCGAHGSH

Mus musculus [21] = assay: Unbound fraction in brain in mouse at 50 mg/kg, po at 6 hr; type: ADME, organism-based; conditions: in vivo
[22] = target: Activin receptor type-1B (Homo sapiens) (UniProt P36896); assay: Inhibition of ACVR1B (unknown origin) at 1 uM by FRET method; in short: as §1
[23] = target: T4, Mitogen-activated protein kinase kinase kinase 10; assay: Inhibition of MLK2 (unknown origin) by FRET method; in short: as §2
Target sequence in this assay (Q02779 whole entry): as the sequence (Q02779 whole entry, looked up) above

[24] = target: T2, BDNF/NT-3 growth factors receptor; conditions: 1 uM
Target sequence in this assay (Q16620 32-822 limits assumed): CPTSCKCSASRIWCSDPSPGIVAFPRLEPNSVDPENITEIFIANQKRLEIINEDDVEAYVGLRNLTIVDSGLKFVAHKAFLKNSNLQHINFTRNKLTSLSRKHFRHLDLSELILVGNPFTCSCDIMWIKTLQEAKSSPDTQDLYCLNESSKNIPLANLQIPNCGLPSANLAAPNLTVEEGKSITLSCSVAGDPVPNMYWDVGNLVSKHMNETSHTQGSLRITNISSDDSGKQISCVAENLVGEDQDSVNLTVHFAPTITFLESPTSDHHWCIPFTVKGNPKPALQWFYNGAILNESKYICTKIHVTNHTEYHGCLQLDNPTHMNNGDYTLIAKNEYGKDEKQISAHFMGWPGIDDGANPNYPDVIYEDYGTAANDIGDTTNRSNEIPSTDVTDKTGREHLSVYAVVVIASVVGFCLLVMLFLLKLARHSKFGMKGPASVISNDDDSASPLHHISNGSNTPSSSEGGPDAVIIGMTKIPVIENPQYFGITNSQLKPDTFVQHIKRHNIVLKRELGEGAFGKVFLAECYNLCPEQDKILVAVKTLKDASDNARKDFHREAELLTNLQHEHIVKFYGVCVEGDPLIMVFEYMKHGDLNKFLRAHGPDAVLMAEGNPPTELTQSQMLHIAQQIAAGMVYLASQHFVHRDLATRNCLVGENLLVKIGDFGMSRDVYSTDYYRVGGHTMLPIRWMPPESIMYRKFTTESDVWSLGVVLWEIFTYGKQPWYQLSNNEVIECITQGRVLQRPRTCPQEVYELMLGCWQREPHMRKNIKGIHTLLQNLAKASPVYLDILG

SMILES: N#Cc1ccnc(Nc2cc(C3CCN(C4COC4)CC3)n(C3CCCC3)n2)c1
- clearance [1]: 34 mL/min/kg
- EC50 [2]: 2150 nM
- Activity (Mus musculus [3]): Active
- inhibition [4]: 56%
- inhibition [5]: 0.3%
- IC50 [6]: 1190 nM
- IC50 [7]: 536 nM
- IC50 [8]: > 5000 nM
- inhibition [9]: 15.9%
- inhibition [10]: 19.5%
- inhibition [11]: 5.4%
- inhibition [12]: 11.6%
- inhibition [13]: 0.3%
- IC50 [14]: 534 nM
- inhibition [15]: 51.8%
- inhibition [16]: -2.3%
- inhibition [17]: 1.8%
- Ki [18]: 42 nM
- IC50 [19]: > 10000 nM
- inhibition [20]: 1.6%
- Drug uptake(free) (Mus musculus [21]): 0.05 µM
- inhibition [22]: 7.1%
- IC50 [23]: > 10000 nM
- inhibition [24]: 50.5%
